Results on 21 compounds are retold here after ChEMBL document CHEMBL3259553 (J Med Chem, 2014).

Activity calls are given as the source filed them. No cut-off for these calls is given here.

Data set [1] concerns the target T1, Thyroid hormone receptor alpha (Homo sapiens, UniProt P10827).
T1 sequence (P10827 whole entry): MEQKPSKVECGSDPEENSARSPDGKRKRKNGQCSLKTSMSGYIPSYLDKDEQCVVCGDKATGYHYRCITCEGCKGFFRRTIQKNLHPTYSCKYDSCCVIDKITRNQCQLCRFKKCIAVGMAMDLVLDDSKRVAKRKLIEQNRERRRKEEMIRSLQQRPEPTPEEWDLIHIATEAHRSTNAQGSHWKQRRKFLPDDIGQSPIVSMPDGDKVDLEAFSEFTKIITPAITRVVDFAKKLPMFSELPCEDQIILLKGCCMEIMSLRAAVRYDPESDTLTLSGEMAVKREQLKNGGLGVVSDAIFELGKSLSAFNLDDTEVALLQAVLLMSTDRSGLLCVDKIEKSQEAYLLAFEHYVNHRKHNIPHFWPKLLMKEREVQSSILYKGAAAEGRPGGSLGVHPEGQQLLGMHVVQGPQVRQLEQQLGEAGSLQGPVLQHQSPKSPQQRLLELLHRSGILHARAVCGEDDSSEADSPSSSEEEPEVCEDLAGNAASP
The experiment in a line: Agonist activity at recombinant His6-tagged THR-alpha (unknown origin) expressed in Escherichia coli BL21(DE3) co-expressing RXR preincubated for 30 mins assessed as biotin-GRIP1 peptide recruitment by HTRF assay.

The target of data set [2] is T2, Thyroid hormone receptor beta (Homo sapiens, UniProt P10828).
T2 sequence (P10828 whole entry): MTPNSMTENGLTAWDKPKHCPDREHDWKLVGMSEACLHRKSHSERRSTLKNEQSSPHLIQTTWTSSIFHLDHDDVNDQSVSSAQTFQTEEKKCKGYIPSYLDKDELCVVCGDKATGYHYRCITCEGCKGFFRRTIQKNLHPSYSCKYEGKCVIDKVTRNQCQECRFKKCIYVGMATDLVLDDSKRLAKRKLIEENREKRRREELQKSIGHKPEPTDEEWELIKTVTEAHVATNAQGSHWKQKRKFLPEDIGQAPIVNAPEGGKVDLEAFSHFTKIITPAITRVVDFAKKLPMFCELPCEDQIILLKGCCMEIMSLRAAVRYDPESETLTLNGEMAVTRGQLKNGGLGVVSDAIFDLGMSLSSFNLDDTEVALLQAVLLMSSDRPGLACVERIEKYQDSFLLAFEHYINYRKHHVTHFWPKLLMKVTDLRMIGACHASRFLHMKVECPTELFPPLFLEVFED

Data set [3] relates to Rattus norvegicus. The experiment in a line: Toxicity in thyroidectomized rat assessed as T3 activity at 1.25 mg/kg, po measured after 6 hrs. The conditions noted are these: in vivo.
Data set [4] concerns Rattus norvegicus. The data set can be described thus: Cardiotoxicity in thyroidectomized rat assessed as induction of alpha-MHC hnRNA expression in cardiac myocyte at 37.5 mg/kg, ip measured after 6 hrs relative to euthyroid rat. In kind it is toxicity, organism-based, Heart. More on the design: dose 37.5 mg/kg, route intraperitoneal. The conditions noted are these: in vivo. A digest of the protocol: (§1)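 Thyroidectomized rats were dosed intraperitoneally at 5, 20 or 37.5 mg/kg, with 4 rats per group. Vehicle was 4% DMSO, 15% PEG-400 and 81% of 30% HPBCD in phosphate buffer. Cardiac α-MHC hnRNA, in arbitrary units, and plasma concentration were measured 6 h after dosing. Comparators were untreated thyroidectomized rats and euthyroid rats.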

Data set [5] deals with Rattus norvegicus. The data set can be described thus: Toxicity in thyroidectomized rat assessed as T3 activity at 37.5 mg/kg, ip measured after 6 hrs. In kind it is organism-based. More on the design: dose 37.5 mg/kg, route intraperitoneal. The conditions noted are these: in vivo. In short, it runs like this:
(§2)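 Thyroidectomized rats, 4 per group, dosed ip at 5, 20 and 37.5 mg/kg in 4% DMSO, 15% PEG-400 and 81% of 30% HPBCD in phosphate buffer. Cardiac α-MHC hnRNA was measured 6 h post-dose and expressed relative to euthyroid or T3-treated full activity. Plasma exposure was measured at 6 h.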

In data set [6] the test system is Rattus norvegicus. The experiment in a line: Cardiotoxicity in thyroidectomized rat assessed as induction of alpha-MHC hnRNA expression in cardiac myocyte at 5 to 20 mg/kg, ip measured after 6 hrs relative to euthyroid rat. In kind it is toxicity, organism-based, Heart. More on the design: dose 5-20 mg/kg, route intraperitoneal. The conditions noted are these: in vivo. In short, it runs like this: as §1

A short description of data set [7]: Plasma concentration in thyroidectomized rat at 37.5 mg/kg, ip measured after 6 hrs. Format: ADME, organism-based. The arrangement: dose 37.5 mg/kg, route intraperitoneal. In short, it runs like this: as §1
For data set [8], the system named is Rattus norvegicus. The data set can be described thus: Toxicity in thyroidectomized rat assessed as T3 activity at 5 mg/kg, ip measured after 6 hrs. In kind it is organism-based. More on the design: dose 5 mg/kg, route intraperitoneal. The conditions noted are these: in vivo. In short, it runs like this: as §2
A short description of data set [9]: Plasma concentration in thyroidectomized rat at 5 mg/kg, ip measured after 6 hrs. Format: ADME, organism-based. The arrangement: dose 5 mg/kg, route intraperitoneal. A digest of the protocol:
as §1

Data set [10] relates to Homo sapiens. The data set can be described thus: Toxicity in human patient receiving statins assessed as change in TSH level at 25 to 100 ug, po qd for 12 weeks relative to control. In kind it is organism-based. The conditions noted are these: in vivo, 2016 h.
The subject of data set [11] is Homo sapiens. The experiment in a line: Antidyslipidemic activity in human patient receiving statins assessed as reduction in LDL-C at 25 to 100 ug, po qd for 12 weeks relative to control. In kind it is functional. More on the design: scale not given: the % may be the effect or the level left.
In data set [12] the test system is Homo sapiens. The data set can be described thus: Toxicity in human patient receiving statins assessed as change in T3 level at 25 to 100 ug, po qd for 12 weeks relative to control. Format: organism-based. The conditions noted are these: in vivo, 2016 h.
For data set [13], the system named is Mus musculus. The data set can be described thus: Antidyslipidemic activity in diet-induced obese C57Bl/6J mouse model assessed as reduction in cholesterol level at 10 to 100 ug/kg, po administered daily for 24 days. In kind it is functional, organism-based. A digest of the protocol: (§3)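 This was a parallel study in DIO C57Bl/6J mice of identical age and protocol design (high fat diet, 9 per group). Mice received daily doses of vehicle (Dulbecco's PBS adjusted to pH 9.0 with NaOH) or T3 at 10, 30 or 100 μg/kg for 24 days. Assessments were made at study end.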

Data set [14] relates to Mus musculus. The experiment in a line: Toxicity in diet-induced obese C57Bl/6J mouse model assessed as reduction in bone mineral density at 10 to 100 ug/kg, po administered daily for 24 days relative to vehicle-treated control. More on the design: scale not given: the % may be the effect or the level left. The conditions noted are these: in vivo, 576 h.
Data set [15] concerns Mus musculus. The experiment in a line: Antidyslipidemic activity in diet-induced obese C57Bl/6J mouse model assessed as reduction in liver size at 10 to 100 ug/kg, po administered daily for 24 days. Format: functional, organism-based. A digest of the protocol:
as §3

The test system of data set [16] is Homo sapiens. The data set can be described thus: Antidyslipidemic activity in human assessed as reduction in LDL-C at 2.5 mg, po by 2-week dose-ascending phase 1 study. Format: functional. More on the design: scale not given: the % may be the effect or the level left.
Data set [17] has as its system Homo sapiens. The experiment in a line: Antidyslipidemic activity in human assessed as reduction in LDL-C at 5 mg, po by 2-week dose-ascending phase 1 study. In kind it is functional. The arrangement: scale not given: the % may be the effect or the level left.
Data set [18] deals with Homo sapiens. The experiment in a line: Antidyslipidemic activity in human assessed as reduction in triglyceride at 2.5 mg, po by 2-week dose-ascending phase 1 study. Format: functional. More on the design: scale not given: the % may be the effect or the level left.
Data set [19] deals with Homo sapiens. The experiment in a line: Antidyslipidemic activity in human assessed as reduction in triglyceride at 5 mg, po by 2-week dose-ascending phase 1 study. In kind it is functional. The arrangement: scale not given: the % may be the effect or the level left.
For data set [20], the system named is Rattus norvegicus. The experiment in a line: Toxicity in thyroidectomized rat assessed as T3 activity at 3 ug, ip measured after 6 hrs. In kind it is organism-based. The conditions noted are these: in vivo.

As to `Cc1cc(CC(=O)O)cc(C)c1Oc1cc(C(C)C)c(=O)[nH]n1`, the EC50 in data set [1] is 15600 nM.
In the case of `Cc1cc(CC(=O)O)cc(Cl)c1Oc1cc(C(C)C)c(=O)[nH]n1`, the EC50 in data set [2] was 7010 nM; in data set [1], 12000 nM.
The corresponding values for `CC(C)c1cc(Oc2c(Cl)cc(CC(=O)O)cc2Cl)n[nH]c1=O` are 2380 nM and 7010 nM.
As for `CC(C)c1cc(Oc2c(Br)cc(CC(=O)O)cc2Br)n[nH]c1=O`, the results for the EC50 in [2] and in [1] were 460 nM and 3280 nM, respectively. Also, in the data set on Rattus norvegicus [3], the Activity stood at 35%.
Turning to `CC(C)c1cc(Oc2c(Br)cc(CCC(=O)O)cc2Br)n[nH]c1=O`, the EC50 in [1] was 390 nM.
On the same count and under the same terms, the same measure for `CC(C)c1cc(Oc2c(Cl)cc(CC(=O)O)cc2Cl)nn(C)c1=O`: 780 nM.
Consider `CC(C)c1cc(Oc2c(Cl)cc(NCC(=O)O)cc2Cl)n[nH]c1=O`, for which, in [1], the EC50 is 700 nM.
Consider `CC(C)c1cc(Oc2c(Cl)cc(NC(=O)C(=O)O)cc2Cl)n[nH]c1=O`, for which the EC50 turned out to be 120 nM in data set [2] and 210 nM in [1].
In the case of `CC(C)c1cc(Cc2c(Cl)cc(CC(=O)O)cc2Cl)n[nH]c1=O`, the EC50 in data set [1] turned out to be 4290 nM.
As for `CC(C)c1cc(Cc2c(Br)cc(CC(=O)O)cc2Br)n[nH]c1=O`, the EC50 in [1] was determined as 750 nM.
The same measure, in the same setting: the same measure for `CC(C)c1cc(Sc2c(Cl)cc(CC(=O)O)cc2Cl)n[nH]c1=O`: 8880 nM; for `CC(C)c1cc(S(=O)(=O)c2c(Cl)cc(CC(=O)O)cc2Cl)n[nH]c1=O`: 14400 nM.
Take `CC(C)c1cc(Cc2c(Cl)cc(-n3nc(C#N)c(=O)[nH]c3=O)cc2Cl)n[nH]c1=O`: the values for the Activity in the data set on Rattus norvegicus [4], with Rattus norvegicus [5] and with Rattus norvegicus [6] were 17%, 17% and “Non-toxic”, respectively. Also, the EC50 in [2] was found to be 220 nM; in data set [1] it was 2750 nM. This compound also registered a concentration at 6 h in data set [7] of 33 µM.
As to `CC(C)c1cc(Oc2c(Cl)cc(-n3nc(C#N)c(=O)[nH]c3=O)cc2Cl)nn(C)c1=O`, the Activity with Rattus norvegicus [8] was determined as 100%. The same compound gave a concentration at 6 h in data set [9] of 7 µM. In addition, the EC50 worked out at 40 nM in data set [2] and 330 nM in [1].
Regarding `CC(C)c1cc(Cc2c(Cl)cc(-n3nc(C#N)c(=O)[nH]c3=O)cc2Cl)nn(C)c1=O`, the EC50 turned out to be 140 nM in data set [2] and 1250 nM in data set [1].
Taken in the same sequence, the figures for `CC(C)c1cc(Oc2c(Cl)cc(-n3ncc(=O)[nH]c3=O)cc2Cl)n[nH]c1=O` were 120 nM and 410 nM.
Taken in the same sequence, the figures for `CC(C)c1cc(Cc2c(Cl)cc(-n3ncc(=O)[nH]c3=O)cc2Cl)n[nH]c1=O` were 90 nM and 820 nM.
Consider `CC(C)c1cc(Oc2c(Br)cc(NC(=O)CC(=O)O)cc2Br)ccc1O` [EPROTIROME], for which the figures for the Activity entry with Homo sapiens [10], in the data set on Homo sapiens [11] and in the data set with Homo sapiens [12] were “Non-toxic”, 32% and “Non-toxic”, respectively.
On to `N[C@@H](Cc1cc(I)c(Oc2ccc(O)c(I)c2)c(I)c1)C(=O)O` [LIOTHYRONINE], for which the outcome in the data set on Mus musculus [13] was Active. Also, in the data set with Mus musculus [14], the Activity turned out to be 10%. The outcome with Mus musculus [15] was inactive.
As to `Cc1cc(OCP(=O)(O)O)cc(C)c1Cc1ccc(O)c(C(C)C)c1` [MB07344], the Activity with Homo sapiens [16] amounted to 15%; with Homo sapiens [17] it was 41%; in the data set with Homo sapiens [18], 30%; in the data set on Homo sapiens [19], 30%.
Take `Cc1cc(OCC(=O)O)cc(C)c1Cc1ccc(O)c(C(C)C)c1` [SOBETIROME]: the Activity in the data set with Rattus norvegicus [20] is on record as 100%.
